Source: the array DNA melting data of Ke et al. (doi:10.1101/2024.01.08.574731)

Experiments:
[1] = folding enthalpy; higher = less favourable; fluorescence melt of hairpins on a sequencing array, two-state fit; settings: sodium 0.088 M
In short: (§1)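 Melting temperature and folding enthalpy were derived from bootstrapped two-state fits. The fitted temperatures were raised by 9.35 °C to agree with UV melts, and four replicates were combined by inverse variance. The underlying data were Cy3 fluorescence images of library hairpins, with annealed Cy3 and quencher oligos, on a sequenced MiSeq flow cell in 50 mM Na-HEPES pH 8.0, 25 mM NaCl, taken in 2.5 °C steps up to 60 °C, normalised to pre-quench Cy3 and to control constructs.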

[2] = melting temperature; fluorescence melt of hairpins on a sequencing array, two-state fit, raised by 9.35 °C to match UV melts; settings: sodium 0.088 M
In short: as §1

Sequence | folding enthalpy [1] [kcal/mol] | Tm [2] [°C]
GCAGTGCGAAAGCTTTGC (((..((....))..))) | -14 | 51.2
GCAGTGGGAAACCACTAC (.(((((....))))).) | -12.9 | 41.1
GCAGTGGGAAACCGTTGC (((..((....))..))) | -19.4 | 38.1
GCAGTGGGAAACTGCTGC ((((..(....)..)))) | -27.6 | 58.1
GCAGTGTCGAAAGACTGC (((..(((....)))))) | -23 | 48.3
GCAGTTACGAAAGTATGC (((..(((....)))))) | -21.6 | 33.9
GCAGTTCGAAAGAAATGC (((.(((....))).))) | -36.8 | 54.2
GCAGTTGCGAAAGCATGC (((..(((....)))))) | -16.8 | 42
GCAGTTGGAAACAGTTGC (((..((....))..))) | -13.8 | 29.7
GCATACACGAAAGTGTGC (((..(((....)))))) | -16.1 | 45.9
GCATACCGAAAGGTGTGC (((.(((....))).))) | -43.2 | 63.3
GCATACGAAAGTAACTGC ((((((....)))..))) | -13.6 | 31.1
GCATACGAAAGTAATGC ((((((....))).))) | -35.4 | 50.1
GCATACGAAAGTACTGC ((((((....))).))) | -22.4 | 41.4
GCATACGAAAGTACTTGC ((((((....)))..))) | -11.7 | 30.8
GCATACGAAAGTAGATGC ((((((....)))..))) | -27.1 | 41.1
GCATACGAAAGTAGGTGC ((((((....)))..))) | -27.1 | 40.4
GCATAGCGAAAGCAATGC ((((.((....)).)))) | -23.1 | 60.4
GCATAGCGAAAGCCGTGC (((..((....))..))) | -17.5 | 39.6
GCATAGCGAAAGCGAAGC ((.(.((....)).).)) | -22.6 | 58.1
GCATAGCGAAAGCGTTGC (((..((....))..))) | -27.1 | 56.8
GCATAGCGAAAGCTAAGC ((.((((....)))).)) | -16.2 | 51.2
GCATAGCGAAAGCTGGGC ((..(((....)))..)) | -18.1 | 56.5

Sequence | folding enthalpy [1] [kcal/mol] | Tm [2] [°C]
GCATAGCGAAAGCTTTGC (((.(((....))).))) | -41.9 | 53.4
GCATAGGAAACTATGC ((((((....)))))) | -35.4 | 53.7
GCATAGGGAAACTTGTGC (((.(.(....).).))) | -13 | 29.9
GCATATGCGAAAGCATGC (((..(((....)))))) | -14.8 | 48.2
GCATATGGAAACATACGC ((.((((....)))).)) | -26.3 | 35.4
GCATATTCGAAAGAATGC (((..(((....)))))) | -18.7 | 34
GCATCACCGAAAGGTTGC (((..(((....)))))) | -19.1 | 37.4
GCATCCCGAAAGGGTGC (((.(((....)))))) | -15.5 | 61.5
GCATCCCGAAAGGGTTGC (((.(((....))).))) | -30.1 | 60.1
GCATCCGAAAGGACTTGC ((((((....)))..))) | -19.4 | 32.9
GCATCGACGAAAGTCTGC (((..(((....)))))) | -15.8 | 33.6
GCATCGCCGAAAGGCTGC (((..(((....)))))) | -14.1 | 43.4
GCATCGCGAAAGCCACGC ((.(.((....)).).)) | -10.2 | 26.5
GCATCGCGAAAGCGACGC ((.((((....)))).)) | -21.4 | 63.9
GCATCGCGAAAGCGCAGC ((..(((....)))..)) | -12.6 | 39.9
GCATCGCGAAAGCGTGC (((.(((....)))))) | -19.7 | 63.8
GCATCGCGAAAGCGTTGC (((.(((....))).))) | -44.2 | 58.5
GCATCGCGAAAGCTAGGC ((.(.((....)).).)) | -14 | 42.8
GCATCGCGAAAGCTATGC ((((.((....)).)))) | -24.1 | 59
GCATCGGGAAACCGGTGC (((.(((....))).))) | -44.5 | 59.1
GCATCGTCGAAAGACTGC (((..(((....)))))) | -15.8 | 36.8
GCATCTCCGAAAGGATGC (((..(((....)))))) | -28.6 | 46.1
GCATCTCGAAAGAGGTGC (((.(((....))).))) | -37.4 | 59.8

Sequence | folding enthalpy [1] [kcal/mol] | Tm [2] [°C]
GCATGACCGAAAGGTTGC (((..(((....)))))) | -18.6 | 41.5
GCATGACGAAAGTCGTGC (((.(((....))).))) | -42 | 63.6
GCATGACGAAAGTCTGC (((.(((....)))))) | -29 | 53.9
GCATGAGGAAACTCACGC ((.((((....)))).)) | -28 | 41.3
GCATGCCGAAAGGCTGC (((.(((....)))))) | -21.6 | 65.7
GCATGCGAAAGCAAATGC ((((((....)))..))) | -24.9 | 52.6
GCATGCGAAAGCATATGC ((((((....)))..))) | -20.1 | 50.1
GCATGCGAAAGCATTTGC ((((((....)))..))) | -14.4 | 42.3
GCATGCGGAAACGTGTGC (((..((....))..))) | -37.8 | 50.4
GCATGGCGAAAGCCTTGC (((.(((....))).))) | -35.4 | 60.8
GCATGGCGAAAGCGATGC ((((.((....)).)))) | -22 | 64.2
GCATGGGGAAACCCATAC (.(((((....))))).) | -15.6 | 36.5
GCATGGGGAAACCTATGC ((((.((....)).)))) | -39.4 | 50.8
GCATGTGCGAAAGCATGC (((..(((....)))))) | -18.3 | 52.2
GCATGTTCGAAAGAATGC (((..(((....)))))) | -24 | 30.8
GCATTAGCGAAAGCTTGC (((..(((....)))))) | -18.1 | 40
GCATTAGGAAACTAATGC (((((((....))))))) | -44.6 | 55.6
GCATTCCGAAAGGATGC (((.(((....)))))) | -30.7 | 53.7
GCATTCGAAAGAACTGC ((((((....))).))) | -28.2 | 34.9
GCATTCGAAAGAATCTGC ((((((....)))..))) | -21.5 | 34.5
GCATTCGAAAGAATTGC ((((((....))).))) | -19.5 | 41.1
GCATTGAAAAATGC (((((....))))) | -31.2 | 49.2
GCATTGACGAAAGTCTGC (((..(((....)))))) | -16.5 | 38.9

Sequence | folding enthalpy [1] [kcal/mol] | Tm [2] [°C]
GCATTGCGAAAGCAAAGC ((.((((....)))).)) | -18.6 | 58
GCATTGCGAAAGCAACGC ((.((((....)))).)) | -26.7 | 60.4
GCATTGCGAAAGCAGGGC ((..(((....)))..)) | -20.7 | 51
GCATTGCGAAAGCATAGC ((..(((....)))..)) | -19 | 48.8
GCATTGCGAAAGCATGC (((.(((....)))))) | -34.3 | 55.7
GCATTGCGAAAGCCATGC ((((.((....)).)))) | -29.1 | 58.4
GCATTGCGAAAGCGTTGC (((..((....))..))) | -21.9 | 47.5
GCATTGCGAAAGCTAGGC ((.(.((....)).).)) | -17.9 | 48.7
GCATTGGAAACAATGC ((((((....)))))) | -39.4 | 57.7
GCATTGGGAAACTAATGC (((((.(....).))))) | -32.6 | 46.7
GCATTTGGAAACAAATGC (((((((....))))))) | -46.7 | 60
GCATTTGGAAACAGATGC ((((.((....)).)))) | -33.4 | 44
GCCAAACGAAAGTTAGGC (((.(((....))).))) | -29.5 | 54.9
GCCAAATCGAAAGATGGC (((..(((....)))))) | -27.2 | 47.4
GCCAACCGAAAGGTCGGC (((.(((....))).))) | -40.2 | 59.4
GCCAACCGAAAGGTGGC (((.(((....)))))) | -22.9 | 67.4
GCCAACGAAAGTTCCGGC ((((((....)))..))) | -20.6 | 36.3
GCCAACGAAAGTTCGGGC ((((((....)))..))) | -30 | 43.8
GCCAACGAAAGTTGGGGC ((((((....)))..))) | -15.3 | 65.4
GCCAACGAAAGTTTCGGC ((((((....)))..))) | -18.4 | 39
GCCAACGAAAGTTTGGC ((((((....))).))) | -34.1 | 54.6
GCCAACGCGAAAGCGGGC (((..(((....)))))) | -16.4 | 63.4
